KCNK9 inh: blocks the human KCNK9 two-pore domain potassium channel | Q9NPC2 | B-score at 10 µM | HEK293 KCNK9, FluxOR thallium flux fluorescence; hits give low values | 310,000 compounds, 1.2% hits | AID 488922;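 active means ratio B-score over 3 SD below the library mean, with starting fluorescence within 5 SD of its mean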;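 further: negative B-score means less thallium flux so channel inhibition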
Target sequence (Q9NPC2 whole entry, looked up, the tested form may be a part): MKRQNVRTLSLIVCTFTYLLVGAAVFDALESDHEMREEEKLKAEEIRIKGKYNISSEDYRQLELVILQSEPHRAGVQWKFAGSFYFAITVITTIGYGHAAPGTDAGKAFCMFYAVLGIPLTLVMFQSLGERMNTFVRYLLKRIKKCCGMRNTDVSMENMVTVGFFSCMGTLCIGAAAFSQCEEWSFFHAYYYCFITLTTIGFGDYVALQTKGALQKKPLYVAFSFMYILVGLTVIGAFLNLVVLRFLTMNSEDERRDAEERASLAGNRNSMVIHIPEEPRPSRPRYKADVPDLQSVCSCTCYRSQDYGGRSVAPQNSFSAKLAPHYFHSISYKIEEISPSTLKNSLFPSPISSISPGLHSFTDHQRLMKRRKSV
KCNK3 inh: human KCNK3 channel inhibition, primary screen. O14649. CHO-KCNK3 thallium flux, FluxOR fluorescence; hits give low values. B-score at 10 µM. 340,000 compounds, 0.84% hits. AID 602410;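 active means B-score under library mean minus 4 SD, starting fluorescence ratio at most library mean plus 5 SD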;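 further: more negative B-score means stronger inhibition of thallium flux through KCNK3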
Kir21 inh: inhibitors of mouse Kir2.1 inward-rectifier potassium channel; AID 1672; 310,000 compounds, 0.85% hits; P35561; HEK293-Kir2.1, FluxOR thallium flux fluorescence; hits give low values; B-score at 10 µM;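 active means fluorescence ratio B-score at or below minus 3 SD of library scores, with starting-brightness B-score within 2 SD, cut at about -4.2 in these data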;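 further: channel flux triggered by added potassium and thallium sulfate stimulus; B-score of peak minus minimum fluorescence over baseline after thallium stimulus; more negative B-score means stronger Kir2.1 block with less thallium influx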
KCNQ1 inh: blocks the human KCNQ1 potassium channel; P51787; CHO-K1 KCNQ1, FluxOR thallium flux fluorescence; hits give high values; B-score at 10 µM; 310,000 compounds, 1.3% hits; AID 2642;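 active means compounds whose thallium flux B-score, printed positive for inhibition, exceeds three library SD while starting fluorescence stays within three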;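 further: channel opened by potassium depolarization with thallium stimulus after 20 min compound exposure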
hERG protect: shields human hERG channel from block by proarrhythmic agents. CHO-hERG, FluxOR thallium flux, dofetilide IC70 present. activation (rescue from dofetilide block), less the hit threshold, % at 10 µM. AID 1511. 310,000 compounds, 0.51% hits. Q12809;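 active means activation above the mean of controls blocked by dofetilide plus 5 SD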;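 further: thallium influx through hERG after potassium depolarization seen as dye fluorescence rise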
KCNQ1 act: potentiates or activates the human KCNQ1 potassium channel. P51787. CHO-K1 KCNQ1, thallium flux FluxOR fluorescence; hits give high values. B-score at 10 µM. 310,000 compounds, 0.35% hits. AID 2648;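 active means fluorescence ratio B-score, a plate-corrected score, at least three library SD, with initial intensity B-score within 5 SD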
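Assay system: CHO-K1 cells stably expressing KCNQ1. Medium: assay buffer for compound exposure, DMSO matched across wells. Timing: 37 °C overnight plating, 90-min dark dye load, 20-min compound pretreatment. Signal: kinetic FluxOR fluorescence, 10 s baseline plus 110 s post-stimulus.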
Starred values were filed as active, the others as inactive; i = inactive; nt = no result shown. Sampled rows, rich in hits. Any-hit rate of the full collection: about 3.8%.

SMILES	KCNK9 inh	KCNK3 inh	Kir21 inh	KCNQ1 inh	hERG protect	KCNQ1 act
COc1ccc(Br)cc1/C=C/C(=O)NC(=S)Nc1ccc(CN2CCOCC2)cc1	i	i	-0.02	8*	-19	i
CCOC(=O)c1c(-c2cccc([N+](=O)[O-])c2)csc1N	i	i	-1.4	i	-11	i
COc1ccc(CCNc2nc(-c3ccc(O)cc3)cs2)cc1OC	i	i	-4.6*	i	-29	i
Cn1nccc1C(=O)Nc1ccn(C23CC4CC(CC(C4)C2)C3)n1	i	i	1.2	i	-11	i
CSc1cc(-c2ccccc2)n(Cc2ccccc2Cl)c(=O)c1C#N	i	i	0.12	i	-2	i
COc1cccc(CNC(=O)c2cccnc2Sc2ccc(C)cc2C)c1	i	i	-1.4	i	-13	i
CCCN1C(=O)C(Cc2nc3ccccc3c(=O)n2-c2ccccc2)c2ccccc21 (stereo not drawn)	i	i	0.01	i	-12	i
Brc1ccc(OCCOCCOc2cccc3cccnc23)cc1	i	i	-2.2	i	-10	i
COC(=O)c1ccc(NC(=O)Cn2nnc3ccccc32)cc1	i	i	0.71	i	-5	i
COc1cc(CNCc2cccs2)ccc1OCc1cccs1	i	i	-5*	i	-3	i
Clc1ccc(CSc2nnc(-c3cccnc3)n2Cc2ccco2)c(Cl)c1	i	i	-4.3*	i	-18	i
CCn1c(=O)n(CC)c2cc(N3CCCC3)c(NC(=O)c3ccc(C)c([N+](=O)[O-])c3)cc21	i	i	0.43	i	-4	i
CC(C)(C)OC(=O)NCCCCCc1nnc(SCC(N)=O)o1	i	i	0.36	i	4.6*	i
CCc1nc(C)cn1S(=O)(=O)c1cc(C)c(OC)c(C)c1C	i	i	-5.6*	i	-12	i
Cc1ccc(S(=O)(=O)NCCNc2ccccc2[N+](=O)[O-])cc1	i	i	-4.3*	i	-6	i
c1ccc2c(c1)nc(N1CCCCC1)c1ccccc12	i	i	2.3	i	-4	i
Cc1ccc2nc(-c3ccccc3)cc(C(=O)N3CCN(c4ccccc4O)CC3)c2c1	i	i	1.7	12*	-35	i
CCCn1c(SCC(=O)Nc2nonc2C)nnc1-c1ccoc1C	i	i	-0.03	i	-6	i
CCOC(=O)C1C(=O)Nc2nc(C)nn2C1c1ccccc1 (stereo not drawn)	i	i	1.4	i	-12	i
Brc1ccccc1OCCOCCOc1cccc2cccnc12	i	i	-4.5*	i	-1	i
Cc1ccc2nc3c(cc(C(=O)NCc4ccco4)c(=N)n3C3CCCC3)c(=O)n2c1	i	i	-2.1	8*	-26	i
CCNC(=S)NNC(=O)c1cc(-c2cccc(OC)c2)nc2ccccc12	i	i	0.62	6*	-20	i
COc1ccc(-c2n[nH]c(C(F)(F)F)c2-c2cc3ccccc3o2)c(O)c1	i	i	2	8*	-11	i
Cc1cccc(C(=O)NCC(=O)NNC(=O)c2ccccc2O)c1	i	i	0.6	i	-13	i
Cc1ccc(N=Nc2ccc(O)c3ncccc23)cc1C	i	i	-0.82	i	-1	11*
SMILES	KCNK9 inh	KCNK3 inh	Kir21 inh	KCNQ1 inh	hERG protect	KCNQ1 act
O=S(=O)(NCc1csc(-c2cccnc2)n1)c1ccc(Br)cc1	i	i	-7.7*	i	-10	i
COc1ccccc1C(=O)OCc1nc(N)nc(Nc2ccccc2C)n1	i	i	-5.2*	i	-2	i
CC1(C)Oc2ccc3ccc(=O)oc3c2C[C@H]1O	i	i	0.2	i	-4	i
CC(=O)NCC(=O)OC(C)C(=O)Nc1ccc(C(C)=O)cc1 (stereo not drawn)	i	i	0.74	i	-15	i
O=C(Cn1c(C(=O)O)cc2ccccc21)c1ccccc1	i	i	0.01	i	-9	i
CC(=O)N1CCN(C(=O)c2oc3ccccc3c2C)CC1	i	i	-0.04	i	-12	i
Cc1sc(NC(=O)c2ccccc2)c(C(=O)NC(C)C)c1C	i	i	-1.2	i	-4	i
N=c1ncn(Cc2ccccc2)c2nc(SCCOc3ccccc3)[nH]c12	i	i	-1.6	i	-5	9*
Cn1c(Sc2ccccc2Cl)c(C=O)c2ccccc21	i	i	-1.4	11*	-13	i
CC(=O)Nc1ccc(OCC(O)Cn2nc(C)nc2C)cc1 (stereo not drawn)	i	i	-0.26	i	5.5*	i
Cc1cc(=O)oc2cc(NC(=S)NNC(=O)c3c(Cl)cnn3C)ccc12	i	i	0.06	i	-4	i
O=C(NN1C(=O)/C(=C/c2cccnc2)SC1=S)C(c1ccccc1)c1ccccc1	i	i	-0.09	6*	-17	i
Cc1c(C(=O)O)oc2ccc(S(=O)(=O)N(CC(C)C)CC(C)C)cc12	nt	i	nt	nt	nt	nt
CC(=O)N1N=C(c2cccc(Cl)c2)OC1c1ccc(C(C)C)cc1 (stereo not drawn)	i	i	0.57	6*	-9	i
Clc1ccc(OCCCNCc2ccccc2)c2ccccc12	i	i	-13*	i	-23	i
Cc1c(C(=O)N2CCN(Cc3ccc4c(c3)OCO4)CC2)sc2ncnc(N3CCN(c4ccccc4F)CC3)c12	i	i	-1.1	i	-19	i
COc1ccc(-c2csc3ncnc(N4CCN(S(=O)(=O)c5ccc(C)cc5)CC4)c23)cc1	i	i	-0.07	i	-14	i
CC(=O)C(Cc1ccccc1)NC(=O)CN(C)Cc1ccccc1Cl (stereo not drawn)	i	i	-4.9*	i	-5	i
CCOc1cc(Br)c(C=O)cc1OCC	i	i	-0.89	i	-6	i
COc1cc(CN2CCN(Cc3ccc(SC)cc3)CC2)cc(OC)c1O	i	i	0.19	i	-4	i
COc1cccc(C(=O)Nc2ccc(C(=O)c3ccccc3)cc2)c1	-7.7*	i	1	i	-9	i
O=C(c1ccc(O)cc1)c1ccc(O)cc1O	i	i	1	i	-16	i
Cc1cc(O)c(C(C)C)cc1NC(=O)Nc1ccc([N+](=O)[O-])cc1	nt	-10*	nt	nt	nt	nt
COc1cc(C2NC(=O)NC(C)=C2C(=O)OCC2CCCCC2)ccc1O (stereo not drawn)	i	i	1.7	i	7.1*	i
COc1ccc(-c2cn3c(C)c(C(=O)N4CCCc5ccccc54)sc3n2)cc1	i	i	-0.76	6*	-15	i
